Test results published in ChEMBL document CHEMBL1781932 (J Med Chem, 2011).
≈ marks a conversion by molar mass, not a printed value.

Legend:
Assay type in all cases: functional
[1] = test system: Staphylococcus aureus; assay: Antimicrobial activity against tetracycline-resistant Staphylococcus aureus isolate 158 harboring tetK gene by CLSI dilution method
[2] = test system: Staphylococcus aureus; assay: Antimicrobial activity against methicillin-, tetracycline-resistant Staphylococcus aureus isolate 161 harboring tetM gene by CLSI dilution method
[3] = test system: Streptococcus pneumoniae; assay: Antimicrobial activity against tetracycline-susceptible Streptococcus pneumoniae isolate 106 by CLSI dilution method
Summary of the method: (§1)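 Broth microdilution per CLSI in fresh cation-adjusted Mueller Hinton broth, kept at 4 °C before testing, with defibrinated horse blood added as appropriate. Strains were from ATCC. MIC in µg/mL. Runs were accepted when comparator antibiotics against ATCC quality-control strains fell within recommended ranges.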

[4] = test system: Streptococcus pneumoniae; assay: Antimicrobial activity against tetracycline-resistant Streptococcus pneumoniae isolate 160 harboring tetM gene by CLSI dilution method
[5] = test system: Escherichia coli; assay: Antimicrobial activity against tetracycline-susceptible Escherichia coli isolate 107 by CLSI dilution method; summary of the method: as §1
[6] = test system: Enterococcus faecalis; assay: Antimicrobial activity against tetracycline-susceptible Enterococcus faecalis isolate 103 by CLSI dilution method; summary of the method: as §1
[7] = test system: Staphylococcus aureus; assay: Antimicrobial activity against tetracycline-susceptible Staphylococcus aureus isolate 101 by CLSI dilution method
[8] = test system: Klebsiella pneumoniae; assay: Antimicrobial activity against tetracycline-resistant Klebsiella pneumoniae isolate 153 harboring tetA gene by CLSI dilution method
[9] = test system: Enterococcus faecalis; assay: Antimicrobial activity against tetracycline-resistant Enterococcus faecalis isolate 159 harboring […] gene by CLSI dilution method
[10] = test system: Escherichia coli; assay: Antimicrobial activity against tetracycline-resistant Escherichia coli isolate 155 harboring tetA gene by CLSI dilution method
[11] = test system: Klebsiella pneumoniae; assay: Antimicrobial activity against tetracycline-susceptible Klebsiella pneumoniae isolate 109 by CLSI dilution method; summary of the method: as §1
[12] = test system: Enterobacter cloacae; assay: Antimicrobial activity against tetracycline-susceptible Enterobacter cloacae isolate 108 by CLSI dilution method; summary of the method: as §1
[13] = test system: Acinetobacter baumannii; assay: Antimicrobial activity against tetracycline-susceptible Acinetobacter baumannii isolate 110 by CLSI dilution method; summary of the method: as §1
[14] = test system: Pseudomonas aeruginosa; assay: Antimicrobial activity against tetracycline-susceptible Pseudomonas aeruginosa isolate 111 by CLSI dilution method; summary of the method: as §1

## CN(C)[C@@H]1C(O)=C(C(N)=O)C(=O)[C@@]2(O)C(O)=C3C(=O)c4c(cc5ccc(CN(C)S(C)(=O)=O)cc5c4O)C[C@H]3C[C@@H]12
[1]
  MIC: 2 µg/mL (≈ 3.42 µM)
[2]
  MIC: 2 µg/mL (≈ 3.42 µM)
[3]
  MIC: 1 µg/mL (≈ 1.71 µM)
[4]
  MIC: 4 µg/mL (≈ 6.83 µM)
[5]
  MIC: > 32 µg/mL
[6]
  MIC: 2 µg/mL (≈ 3.42 µM)
[7]
  MIC: 2 µg/mL (≈ 3.42 µM)
[8]
  MIC: > 32 µg/mL
[9]
  MIC: 2 µg/mL (≈ 3.42 µM)
[10]
  MIC: > 32 µg/mL
[11]
  MIC: > 32 µg/mL
[12]
  MIC: > 32 µg/mL
[13]
  MIC: > 32 µg/mL
[14]
  MIC: > 32 µg/mL

## CN(C)[C@@H]1C(O)=C(C(N)=O)C(=O)[C@@]2(O)C(O)=C3C(=O)c4c(c(F)c5ccc(CN6CCCC6)cc5c4O)C[C@H]3C[C@@H]12
[1]
  MIC: 0.125 µg/mL (≈ 0.221 µM)
[2]
  MIC: 1 µg/mL (≈ 1.77 µM)
[3]
  MIC: 0.0313 µg/mL (≈ 0.0553 µM)
[4]
  MIC: 0.0313 µg/mL (≈ 0.0553 µM)
[5]
  MIC: 1 µg/mL (≈ 1.77 µM)
[6]
  MIC: 0.125 µg/mL (≈ 0.221 µM)
[7]
  MIC: 0.25 µg/mL (≈ 0.442 µM)
[8]
  MIC: 4 µg/mL (≈ 7.07 µM)
[9]
  MIC: 1 µg/mL (≈ 1.77 µM)
[10]
  MIC: 4 µg/mL (≈ 7.07 µM)
[11]
  MIC: 2 µg/mL (≈ 3.54 µM)
[12]
  MIC: 4 µg/mL (≈ 7.07 µM)
[13]
  MIC: 0.25 µg/mL (≈ 0.442 µM)
[14]
  MIC: 32 µg/mL (≈ 56.6 µM)

## CN(Cc1ccc2cc3c(c(O)c2c1)C(=O)C1=C(O)[C@]2(O)C(=O)C(C(N)=O)=C(O)[C@@H](N(C)C)[C@@H]2C[C@@H]1C3)c1ccccc1
[1]
  MIC: 1 µg/mL (≈ 1.71 µM)
[2]
  MIC: 8 µg/mL (≈ 13.7 µM)
[3]
  MIC: 2 µg/mL (≈ 3.43 µM)
[4]
  MIC: 2 µg/mL (≈ 3.43 µM)
[5]
  MIC: > 32 µg/mL
[6]
  MIC: 4 µg/mL (≈ 6.85 µM)
[7]
  MIC: 1 µg/mL (≈ 1.71 µM)
[8]
  MIC: > 32 µg/mL
[9]
  MIC: 4 µg/mL (≈ 6.85 µM)
[10]
  MIC: > 32 µg/mL
[11]
  MIC: > 32 µg/mL
[12]
  MIC: > 32 µg/mL
[13]
  MIC: > 32 µg/mL
[14]
  MIC: > 32 µg/mL

## CNCc1ccc2c(N(C)C)c3c(c(O)c2c1)C(=O)C1=C(O)[C@]2(O)C(=O)C(C(N)=O)=C(O)[C@@H](N(C)C)[C@@H]2C[C@@H]1C3
[1]
  MIC: 0.5 µg/mL (≈ 0.908 µM)
[2]
  MIC: 2 µg/mL (≈ 3.63 µM)
[3]
  MIC: 0.125 µg/mL (≈ 0.227 µM)
[4]
  MIC: 0.5 µg/mL (≈ 0.908 µM)
[5]
  MIC: 2 µg/mL (≈ 3.63 µM)
[6]
  MIC: 0.5 µg/mL (≈ 0.908 µM)
[7]
  MIC: 0.25 µg/mL (≈ 0.454 µM)
[8]
  MIC: 32 µg/mL (≈ 58.1 µM)
[9]
  MIC: 4 µg/mL (≈ 7.26 µM)
[10]
  MIC: 32 µg/mL (≈ 58.1 µM)
[11]
  MIC: 4 µg/mL (≈ 7.26 µM)
[12]
  MIC: 8 µg/mL (≈ 14.5 µM)
[13]
  MIC: 2 µg/mL (≈ 3.63 µM)
[14]
  MIC: > 32 µg/mL

## CN(C)[C@@H]1C(O)=C(C(N)=O)C(=O)[C@@]2(O)C(O)=C3C(=O)c4c(c(Cl)c5ccc(F)cc5c4O)C[C@H]3C[C@@H]12
[1]
  MIC: 2 µg/mL (≈ 3.87 µM)
[2]
  MIC: 2 µg/mL (≈ 3.87 µM)
[3]
  MIC: > 32 µg/mL
[4]
  MIC: > 32 µg/mL
[5]
  MIC: > 32 µg/mL
[6]
  MIC: 2 µg/mL (≈ 3.87 µM)
[7]
  MIC: 2 µg/mL (≈ 3.87 µM)
[8]
  MIC: > 32 µg/mL
[9]
  MIC: 2 µg/mL (≈ 3.87 µM)
[10]
  MIC: > 32 µg/mL
[11]
  MIC: > 32 µg/mL
[12]
  MIC: > 32 µg/mL
[13]
  MIC: > 32 µg/mL
[14]
  MIC: > 32 µg/mL

## CN(C)[C@@H]1C(O)=C(C(N)=O)C(=O)[C@@]2(O)C(O)=C3C(=O)c4c(cc5ccc(F)cc5c4O)C[C@H]3C[C@@H]12
[1]
  MIC: 0.25 µg/mL (≈ 0.518 µM)
[2]
  MIC: 0.5 µg/mL (≈ 1.04 µM)
[3]
  MIC: 2 µg/mL (≈ 4.15 µM)
[4]
  MIC: 8 µg/mL (≈ 16.6 µM)
[5]
  MIC: 16 µg/mL (≈ 33.2 µM)
[6]
  MIC: 0.25 µg/mL (≈ 0.518 µM)
[7]
  MIC: 0.5 µg/mL (≈ 1.04 µM)
[8]
  MIC: > 32 µg/mL
[9]
  MIC: 0.5 µg/mL (≈ 1.04 µM)
[10]
  MIC: > 32 µg/mL
[11]
  MIC: > 32 µg/mL
[12]
  MIC: > 32 µg/mL
[13]
  MIC: 4 µg/mL (≈ 8.29 µM)
[14]
  MIC: > 32 µg/mL

## CC(C)Oc1c2c(c(O)c3cc(CN4CCC4)ccc13)C(=O)C1=C(O)[C@]3(O)C(=O)C(C(N)=O)=C(O)[C@@H](N(C)C)[C@@H]3C[C@@H]1C2
[1]
  MIC: 0.25 µg/mL (≈ 0.423 µM)
[2]
  MIC: 4 µg/mL (≈ 6.76 µM)
[3]
  MIC: 0.0313 µg/mL (≈ 0.0529 µM)
[4]
  MIC: 0.0625 µg/mL (≈ 0.106 µM)
[5]
  MIC: 4 µg/mL (≈ 6.76 µM)
[6]
  MIC: 0.5 µg/mL (≈ 0.845 µM)
[7]
  MIC: 0.125 µg/mL (≈ 0.211 µM)
[8]
  MIC: 32 µg/mL (≈ 54.1 µM)
[9]
  MIC: 4 µg/mL (≈ 6.76 µM)
[10]
  MIC: 16 µg/mL (≈ 27 µM)
[11]
  MIC: 16 µg/mL (≈ 27 µM)
[12]
  MIC: 16 µg/mL (≈ 27 µM)
[13]
  MIC: 2 µg/mL (≈ 3.38 µM)
[14]
  MIC: > 32 µg/mL

## CN(C)[C@@H]1C(O)=C(C(N)=O)C(=O)[C@@]2(O)C(O)=C3C(=O)c4c(cc5ccc(CN6CC(F)(F)C6)cc5c4O)C[C@H]3C[C@@H]12
[1]
  MIC: 1 µg/mL (≈ 1.76 µM)
[2]
  MIC: 1 µg/mL (≈ 1.76 µM)
[3]
  MIC: 2 µg/mL (≈ 3.51 µM)
[4]
  MIC: 4 µg/mL (≈ 7.02 µM)
[5]
  MIC: > 32 µg/mL
[6]
  MIC: 1 µg/mL (≈ 1.76 µM)
[7]
  MIC: 1 µg/mL (≈ 1.76 µM)
[8]
  MIC: > 32 µg/mL
[9]
  MIC: 1 µg/mL (≈ 1.76 µM)
[10]
  MIC: > 32 µg/mL
[11]
  MIC: > 32 µg/mL
[12]
  MIC: > 32 µg/mL
[13]
  MIC: > 32 µg/mL
[14]
  MIC: > 32 µg/mL

## CN(C)c1c2c(c(O)c3cc(F)ccc13)C(=O)C1=C(O)[C@]3(O)C(=O)C(C(N)=O)=C(O)[C@@H](N(C)C)[C@@H]3C[C@@H]1C2
[1]
  MIC: 0.125 µg/mL (≈ 0.238 µM)
[2]
  MIC: 1 µg/mL (≈ 1.9 µM)
[3]
  MIC: 2 µg/mL (≈ 3.81 µM)
[4]
  MIC: 4 µg/mL (≈ 7.61 µM)
[5]
  MIC: > 32 µg/mL
[6]
  MIC: 0.25 µg/mL (≈ 0.476 µM)
[7]
  MIC: 0.25 µg/mL (≈ 0.476 µM)
[8]
  MIC: > 32 µg/mL
[9]
  MIC: 0.25 µg/mL (≈ 0.476 µM)
[10]
  MIC: > 32 µg/mL
[11]
  MIC: > 32 µg/mL
[12]
  MIC: > 32 µg/mL
[13]
  MIC: 16 µg/mL (≈ 30.4 µM)
[14]
  MIC: > 32 µg/mL

## CN(C)[C@@H]1C(O)=C(C(N)=O)C(=O)[C@@]2(O)C(O)=C3C(=O)c4c(cc5c(CNC6CC6)cccc5c4O)C[C@H]3C[C@@H]12
[1]
  MIC: 1 µg/mL (≈ 1.87 µM)
[2]
  MIC: 16 µg/mL (≈ 30 µM)
[3]
  MIC: 0.5 µg/mL (≈ 0.937 µM)
[4]
  MIC: 4 µg/mL (≈ 7.5 µM)
[5]
  MIC: 16 µg/mL (≈ 30 µM)
[6]
  MIC: 4 µg/mL (≈ 7.5 µM)
[7]
  MIC: 2 µg/mL (≈ 3.75 µM)
[8]
  MIC: > 32 µg/mL
[9]
  MIC: 16 µg/mL (≈ 30 µM)
[10]
  MIC: > 32 µg/mL
[11]
  MIC: 32 µg/mL (≈ 60 µM)
[12]
  MIC: > 32 µg/mL
[13]
  MIC: 4 µg/mL (≈ 7.5 µM)
[14]
  MIC: > 32 µg/mL
